Assay results reported in ChEMBL document CHEMBL3792366, “Role of disulfide linkage in action of bis(dialkylaminethiocarbonyl)disulfides as potent double-Edged microbicidal spermicide: Design, synthesis and biology” (Eur J Med Chem, 2016).
Values after ≈ are worked out from the molar mass of the structure shown.

Experiments:
Candida albicans = experiment: Antifungal activity against Candida albicans after 48 hrs by broth microdilution method; format: functional
Summary of the method: (§1)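 NCCLS broth microdilution in RPMI 1640 buffered with MOPS; starting inoculum 1–5 × 10^3 CFU/mL; plates incubated at 35 °C; MIC read after 48 h.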

[1] = test system: Trichophyton mentagrophytes; experiment: Antifungal activity against Trichophyton mentagrophytes after 48 hrs by broth microdilution method; format: functional; summary of the method: as §1
Candida parapsilosis = experiment: Antifungal activity against Candida parapsilosis ATCC 22019 after 48 hrs by broth microdilution method; format: functional; conditions: Lodderomyces parapsilosis, ATCC 22019, 48 h; summary of the method: as §1
[2] = Spermicidal activity in human sperms assessed as motility measured within 30 secs by phase contrast microscopy; format: functional, Sperm
Summary of the method: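 Liquefied human semen (0.05 mL) was added to 0.25 mL test solution and vortexed 10 s at low speed. Motile sperm were scored visually under phase contrast in five fields within 30 s; assays in triplicate; MEC = minimum effective concentration.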

Trichomonas vaginalis [3] = experiment: Antitrichomonas activity against metronidazole-resistant trophozoite stage of Trichomonas vaginalis ATCC 50143 assessed as cell viability under anaerobic condition after 48 hrs by trypan blue exclusion assay; format: functional; conditions: ATCC 50143, 48 h
Summary of the method: (§2)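 Log-phase T. vaginalis grown in TYM with 10% FCS, vitamin mix and penicillin/streptomycin at 37 °C. Compounds were made as 100 µg/mL DMSO stocks and serially diluted in TYM down to 0.1 µg/mL; DMSO/TYM served as vehicle. Parasites were incubated anaerobically at 37 °C, and viability was checked by trypan blue exclusion from 3 to 48 h. MIC = lowest concentration killing all cells by 48 h; each test was repeated three times.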

Sporothrix schenckii = experiment: Antifungal activity against Sporothrix schenckii after 48 hrs by broth microdilution method; format: functional; summary of the method: as §1
Cryptococcus neoformans = experiment: Antifungal activity against Cryptococcus neoformans after 48 hrs by broth microdilution method; format: functional; summary of the method: as §1
Trichomonas vaginalis [4] = experiment: Antitrichomonas activity against trophozoite stage of Trichomonas vaginalis clinical isolate assessed as cell viability under anaerobic condition after 48 hrs by trypan blue exclusion assay; format: functional; summary of the method: as §2
Trichomonas vaginalis [5] = experiment: Potency index, ratio of metronidazole MIC to compound MIC for metronidazole-resistant trophozoite stage of Trichomonas vaginalis ATCC 50143; format: functional

Question: With S=C(SCCN1CCCCC1)N1CCN(C(=S)SSC(=S)N2CCN(C(=S)SCCN3CCCCC3)CC2)CC1 as the molecule, how does the MIC (Candida albicans) read?
Answer: > 71.7 µM

Question: And the MIC [1]?
Answer: > 71.7 µM

Question: And the MIC (Candida parapsilosis)?
Answer: > 71.7 µM

Question: And the MEC [2]?
Answer: 0.5%

Question: What about the MIC (Trichomonas vaginalis [3]) of the same molecule?
Answer: > 143 µM

Question: And the MIC (Sporothrix schenckii)?
Answer: > 71.7 µM

Question: What about the MIC (Cryptococcus neoformans) of the same molecule?
Answer: > 71.7 µM

Question: What about the MIC (Trichomonas vaginalis [4]) of the same molecule?
Answer: > 143 µM

Question: Which results are given for CC(C)(C)OC(=O)N1CCN(C(=S)SSC(=S)N2CCN(C(=O)OC(C)(C)C)CC2)CC1?
Answer: MIC (Candida albicans): > 91.7 µM; MIC [1]: > 91.7 µM; MIC (Candida parapsilosis): > 91.7 µM; MEC [2]: >1%; MIC (Trichomonas vaginalis [3]): > 183 µM; MIC (Sporothrix schenckii): > 91.7 µM; MIC (Cryptococcus neoformans): > 91.7 µM; MIC (Trichomonas vaginalis [4]): > 183 µM

Question: For N#CCCCN1CCN(C(=S)SCSC(=S)N2CCN(CCCC#N)CC2)CC1, which MEC [2] is on record?
Answer: 0.5%

Question: With CC1CCN(C(=S)SSC(=S)N2CCC(C)CC2)CC1 as the molecule, how does the MIC (Candida albicans) read?
Answer: 17.9 µM (≈ 6.24 µg/mL)

Question: And the MIC [1]?
Answer: 35.8 µM (≈ 12.5 µg/mL)

Question: What about the MIC (Candida parapsilosis) of the same molecule?
Answer: 143 µM (≈ 49.9 µg/mL)

Question: And the MEC [2]?
Answer: 1%

Question: What about the MIC (Trichomonas vaginalis [3]) of the same molecule?
Answer: 35.8 µM (≈ 12.5 µg/mL)

Question: And the MIC (Sporothrix schenckii)?
Answer: 35.8 µM (≈ 12.5 µg/mL)

Question: And the Ratio (Trichomonas vaginalis [5])?
Answer: 4

Question: What about the MIC (Cryptococcus neoformans) of the same molecule?
Answer: 8.9 µM (≈ 3.1 µg/mL)

Question: And the MIC (Trichomonas vaginalis [4])?
Answer: 35.8 µM (≈ 12.5 µg/mL)

Question: With S=C(SSC(=S)N(C1CCCCC1)C1CCCCC1)N(C1CCCCC1)C1CCCCC1 as the molecule, how does the MIC (Candida albicans) read?
Answer: 48.7 µM (≈ 25 µg/mL)

Question: And the MIC [1]?
Answer: 97.4 µM (≈ 50 µg/mL)

Question: What about the MIC (Candida parapsilosis) of the same molecule?
Answer: > 97.4 µM

Question: What about the MEC [2] of the same molecule?
Answer: >1%

Question: And the MIC (Trichomonas vaginalis [3])?
Answer: > 194 µM

Question: And the MIC (Sporothrix schenckii)?
Answer: 97.4 µM (≈ 50 µg/mL)

Question: What about the MIC (Cryptococcus neoformans) of the same molecule?
Answer: 24.3 µM (≈ 12.5 µg/mL)

Question: What about the MIC (Trichomonas vaginalis [4]) of the same molecule?
Answer: > 194 µM

Question: Which MEC [2] does the source give for CCCCN1CCN(C(=S)SCCSC(=S)N2CCN(CCCC)CC2)CC1 here?
Answer: 0.5%

Question: What does the source list for CCCCCCCCSC(=S)N1CCN(C(=S)SSC(=S)N2CCN(C(=S)SCCCCCCCC)CC2)CC1?
Answer: MIC (Candida albicans): 35.7 µM (≈ 25 µg/mL); MIC [1]: > 71.5 µM; MIC (Candida parapsilosis): > 71.5 µM; MEC [2]: 1%; MIC (Trichomonas vaginalis [3]): > 143 µM; MIC (Sporothrix schenckii): 35.7 µM (≈ 25 µg/mL); MIC (Cryptococcus neoformans): 35.7 µM (≈ 25 µg/mL); MIC (Trichomonas vaginalis [4]): 89.4 µM (≈ 62.5 µg/mL)

Question: For CC(C)COC(=O)N1CCN(C(=S)SSC(=S)N2CCN(C(=O)OCC(C)C)CC2)CC1, which MIC (Candida albicans) is on record?
Answer: 95.6 µM (≈ 50 µg/mL)

Question: What about the MIC [1] of the same molecule?
Answer: 95.6 µM (≈ 50 µg/mL)

Question: What about the MIC (Candida parapsilosis) of the same molecule?
Answer: > 95.6 µM

Question: And the MEC [2]?
Answer: >1%

Question: And the MIC (Trichomonas vaginalis [3])?
Answer: > 191 µM

Question: And the MIC (Sporothrix schenckii)?
Answer: > 95.6 µM

Question: What about the MIC (Cryptococcus neoformans) of the same molecule?
Answer: > 95.6 µM

Question: What about the MIC (Trichomonas vaginalis [4]) of the same molecule?
Answer: > 191 µM

Question: Which results are given for CCCCCCCCCCSC(=S)N1CCN(C(=S)SSC(=S)N2CCN(C(=S)SCCCCCCCCCC)CC2)CC1?
Answer: MIC (Candida albicans): 66.2 µM (≈ 50 µg/mL); MIC [1]: > 66.2 µM; MIC (Candida parapsilosis): 66.2 µM (≈ 50 µg/mL); MEC [2]: 1%; MIC (Trichomonas vaginalis [3]): > 132 µM; MIC (Sporothrix schenckii): 66.2 µM (≈ 50 µg/mL); MIC (Cryptococcus neoformans): 33.1 µM (≈ 25 µg/mL); MIC (Trichomonas vaginalis [4]): > 132 µM

Question: For CCCSC(=S)N1CCN(CCCC#N)CC1, which MEC [2] is on record?
Answer: >1%

Question: Which MEC [2] does the source give for C=CCN1CCN(C(=S)SCCSC(=S)N2CCN(CC=C)CC2)CC1 here?
Answer: 0.5%

Question: Which MIC (Candida albicans) does the source give for S=C(SCc1ccccc1)N1CCN(C(=S)SSC(=S)N2CCN(C(=S)SCc3ccccc3)CC2)CC1 here?
Answer: > 76.3 µM

Question: And the MIC [1]?
Answer: > 76.3 µM

Question: What about the MIC (Candida parapsilosis) of the same molecule?
Answer: > 76.3 µM

Question: And the MEC [2]?
Answer: >1%

Question: What about the MIC (Trichomonas vaginalis [3]) of the same molecule?
Answer: 95.4 µM (≈ 62.5 µg/mL)

Question: What about the MIC (Sporothrix schenckii) of the same molecule?
Answer: > 76.3 µM

Question: What about the MIC (Cryptococcus neoformans) of the same molecule?
Answer: > 76.3 µM

Question: And the MIC (Trichomonas vaginalis [4])?
Answer: 95.4 µM (≈ 62.5 µg/mL)

Question: With CCCCCCCSC(=S)N1CCN(C(=S)SSC(=S)N2CCN(C(=S)SCCCCCCC)CC2)CC1 as the molecule, how does the MIC (Candida albicans) read?
Answer: > 74.5 µM

Question: And the MIC [1]?
Answer: > 74.5 µM

Question: And the MIC (Candida parapsilosis)?
Answer: 74.5 µM (≈ 50 µg/mL)

Question: What about the MEC [2] of the same molecule?
Answer: >1%

Question: And the MIC (Trichomonas vaginalis [3])?
Answer: > 149 µM

Question: What about the MIC (Sporothrix schenckii) of the same molecule?
Answer: 74.5 µM (≈ 50 µg/mL)

Question: What about the MIC (Cryptococcus neoformans) of the same molecule?
Answer: 74.5 µM (≈ 50 µg/mL)

Question: What about the MIC (Trichomonas vaginalis [4]) of the same molecule?
Answer: > 149 µM

Question: For CCCCN1CCN(C(=S)SCSC(=S)N2CCN(CCCC)CC2)CC1, which MEC [2] is on record?
Answer: 0.5%

Question: For N#CCCCN1CCN(C(=S)SCCSC(=S)N2CCN(CCCC#N)CC2)CC1, which MEC [2] is on record?
Answer: 0.5%

Question: For C=CCN1CCN(C(=S)SCSC(=S)N2CCN(CC=C)CC2)CC1, which MEC [2] is on record?
Answer: 1%

Question: For S=C(SCCN1CCOCC1)N1CCN(C(=S)SSC(=S)N2CCN(C(=S)SCCN3CCOCC3)CC2)CC1, which MIC (Candida albicans) is on record?
Answer: > 71.3 µM

Question: And the MIC [1]?
Answer: > 71.3 µM

Question: What about the MIC (Candida parapsilosis) of the same molecule?
Answer: > 71.3 µM

Question: And the MEC [2]?
Answer: 0.5%

Question: What about the MIC (Trichomonas vaginalis [3]) of the same molecule?
Answer: > 142 µM

Question: And the MIC (Sporothrix schenckii)?
Answer: > 71.3 µM

Question: What about the MIC (Cryptococcus neoformans) of the same molecule?
Answer: > 71.3 µM

Question: What about the MIC (Trichomonas vaginalis [4]) of the same molecule?
Answer: > 142 µM

Question: With CCCCN1CCN(C(=S)SCCC)CC1 as the molecule, how does the MEC [2] read?
Answer: >1%

Question: What does the source list for CCCCCCSC(=S)N1CCN(C(=S)SSC(=S)N2CCN(C(=S)SCCCCCC)CC2)CC1?
Answer: MIC (Candida albicans): 77.7 µM (≈ 50 µg/mL); MIC [1]: > 77.7 µM; MIC (Candida parapsilosis): 77.7 µM (≈ 50 µg/mL); MEC [2]: 1%; MIC (Trichomonas vaginalis [3]): > 155 µM; MIC (Sporothrix schenckii): 77.7 µM (≈ 50 µg/mL); MIC (Cryptococcus neoformans): 38.8 µM (≈ 25 µg/mL); MIC (Trichomonas vaginalis [4]): > 155 µM

Question: For COc1ccccc1N1CCN(C(=S)SSC(=S)N2CCN(c3ccccc3OC)CC2)CC1, which MIC (Candida albicans) is on record?
Answer: 46.7 µM (≈ 25 µg/mL)

Question: What about the MIC [1] of the same molecule?
Answer: 93.4 µM (≈ 50 µg/mL)

Question: And the MIC (Candida parapsilosis)?
Answer: > 93.4 µM

Question: And the MEC [2]?
Answer: 1%

Question: What about the MIC (Trichomonas vaginalis [3]) of the same molecule?
Answer: > 186 µM

Question: What about the MIC (Sporothrix schenckii) of the same molecule?
Answer: 46.7 µM (≈ 25 µg/mL)

Question: And the MIC (Cryptococcus neoformans)?
Answer: 23.3 µM (≈ 12.5 µg/mL)

Question: What about the MIC (Trichomonas vaginalis [4]) of the same molecule?
Answer: > 186 µM

Question: With CCCCCCSC(=S)N1CCN(CCCC)CC1 as the molecule, how does the MEC [2] read?
Answer: >1%

Question: Which MIC (Candida albicans) does the source give for O=C(c1ccccc1)N1CCN(C(=S)SSC(=S)N2CCN(C(=O)c3ccccc3)CC2)CC1 here?
Answer: 94.1 µM (≈ 49.9 µg/mL)

Question: And the MIC [1]?
Answer: > 94.1 µM

Question: What about the MIC (Candida parapsilosis) of the same molecule?
Answer: > 94.1 µM

Question: What about the MEC [2] of the same molecule?
Answer: 0.5%

Question: And the MIC (Trichomonas vaginalis [3])?
Answer: > 188 µM

Question: And the MIC (Sporothrix schenckii)?
Answer: > 94.1 µM

Question: And the MIC (Cryptococcus neoformans)?
Answer: > 94.1 µM

Question: And the MIC (Trichomonas vaginalis [4])?
Answer: > 188 µM

Question: With CCCCCCCCN1CCN(C(=S)SSC(=S)N2CCN(CCCCCCCC)CC2)CC1 as the molecule, how does the MIC (Candida albicans) read?
Answer: 91.4 µM (≈ 50 µg/mL)

Question: And the MIC [1]?
Answer: 91.4 µM (≈ 50 µg/mL)

Question: And the MIC (Candida parapsilosis)?
Answer: 91.4 µM (≈ 50 µg/mL)

Question: And the MEC [2]?
Answer: 0.1%

Question: And the MIC (Trichomonas vaginalis [3])?
Answer: 182 µM (≈ 99.6 µg/mL)

Question: What about the MIC (Sporothrix schenckii) of the same molecule?
Answer: 91.4 µM (≈ 50 µg/mL)

Question: And the MIC (Cryptococcus neoformans)?
Answer: 91.4 µM (≈ 50 µg/mL)

Question: And the MIC (Trichomonas vaginalis [4])?
Answer: 182 µM (≈ 99.6 µg/mL)
